{"source": "the RNAGym collection of RNA variant scans (doi:10.1126/science.aae0568)", "parents": {"B1": {"name": "tRNA (parent)", "chain": "GUUCCGUUGGCGUAAUGGUAACGCGUCUCCCUCCUAAGGAGAAGACUGCGGGUUCGAGUCCCGUACGGAACG"}}, "note": "Fewer inactive variants are shown than the library holds.", "data": [{"variants_of": "B1", "experiment": "yeast fitness relative to wild type (ratio to wild type); higher = fitter; tRNA-Arg(CCU), competitive growth, 37 C, YPD", "how_it_was_run": "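Variants of the tRNA-Arg(CCU) gene were chemically synthesised with a 3% per-site mutation rate across 69 sites and placed at the native genomic locus in Saccharomyces cerevisiae. Six parallel replicates of the pooled strains were competed in YPD at 37°C for 24 hours, and gene amplicons from the start and end populations were read by 100-nucleotide paired-end sequencing. Darwinian fitness relative to wild type was derived from changes in genotype frequencies. Genotypes required ≥ 100 starting reads, and estimates < 0.5 were set to 0.5.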", "values": [{"variant": "GUUCUGAUGGCGUAAUGUUAACGCGUCACCCUCCUAAGGAGAAGACUGCGGGUUCGAGUCCCGUACGGAACG", "note": "[C5U U7A G18U U28A]", "yeast fitness": "≤ 0.5"}, {"variant": "GUUCUGAUGGCGUAAUGGUAACGCGUCUCCCUCCUAAGCAGAAGACUGUGGGUUCGAGUCCCGUACGGAACG", "note": "[C5U U7A G39C C49U]", "yeast fitness": "≤ 0.5"}, {"variant": "GUUCUGAUGGCGUAAUGGUAACGCGACUCCCUCCUAAGCAGAAGACUGCGGGUUCGAGUCCCGUACGGAACG", "note": "[C5U U7A U26A G39C]", "yeast fitness": "≤ 0.5"}, {"variant": "GUUCUGAUGGCGUAAUGGUAACGCGUCACCCUCCUAAGGAGAAGACUGCGGGUUCGAGUCCCGUACGGAACG", "note": "[C5U U7A U28A]", "yeast fitness": 0.573}, {"variant": "GUUCUGAUGGCGUAAUGGUAACGCGUCACCCUCCUAAGGAGAAGACUGUGGGUUCGAGUCCCGUACGGAACG", "note": "[C5U U7A U28A C49U]", "yeast fitness": "≤ 0.5"}, {"variant": "GUUCUGCUGGCGUAAUGGUAACGCGUCUCCCUCCUAAGGAGAAGACUGCGGGUUCGAGUCCCGUACGGAACG", "note": "[C5U U7C]", "yeast fitness": 0.92}, {"variant": "GUUCUGCUGGCGUAUUGGUAACGCGUCUCCCUCCUAAGGUGAAGACUGCGGGUUCGAGACCCGUUCGAAACG", "note": "[C5U U7C A15U A40U U59A A65U G68A]", "yeast fitness": 0.542}, {"variant": "GUUCUGCUGGCGUAAUGGUAACGCGUCUCCCUCCUAAGGUGAAGACUGCGGGUUCGAGUCCCCUACGGAACG", "note": "[C5U U7C A40U G63C]", "yeast fitness": "≤ 0.5"}, {"variant": "GUUCUGCUGGCGUAAUGGUAACGCGUCUCACUCCUAAGGAGCAGACUGCGGGUUCGAGUCCCGUUCGGUACG", "note": "[C5U U7C C30A A42C A65U A69U]", "yeast fitness": "≤ 0.5"}, {"variant": "GUUCUGCUGGCGUAAUGGUAACGCGUCUCGCUCCUAAGGAGCAGACUGCGGGUUCGAGUCCCGUACGGAACG", "note": "[C5U U7C C30G A42C]", "yeast fitness": 0.565}, {"variant": "GUUCUGCUGGCGUAAUGGUAACGCGUCUCGCUCCUAAGGAGCAGACUGCGGAUUUGAGUCCCGUAUGGAACG", "note": "[C5U U7C C30G A42C G52A C55U C66U]", "yeast fitness": "≤ 0.5"}, {"variant": "GUUCUGCUGACGUAAUGGUAACGCGUCUCCCUCAUAAGGAGAAGACUGCGGGUUCGAGUCCCAUACGGAACG", "note": "[C5U U7C G10A C34A G63A]", "yeast fitness": "≤ 0.5"}, {"variant": "GUUCUGCUGGCGUAAUGGUAACGCGUCUCCCUCCUAAAGAGAAGGCUACGGGUUCGAGUCCCGUACAGAACG", "note": "[C5U U7C G38A A45G G48A G67A]", "yeast fitness": "≤ 0.5"}, {"variant": "GUUCUGCUGGCGUAAUGGUAACGCGUCUCCCUCCUAAGGAGAAGACUGCGGCUUCGUGUCCUGUAGGGAACG", "note": "[C5U U7C G52C A57U C62U C66G]", "yeast fitness": "≤ 0.5"}, {"variant": "GUUCUGGUGGCGUAAUGGUAACGCGUCUCCCUCCUAAGGAGAAGACUGCGGGUUCGAGUCCCGUACGGAACG", "note": "[C5U U7G]", "yeast fitness": 0.894}, {"variant": "GUUCUGGUGGCGUCAUGGUAACGCGUCUGCCUCCUAAGGAGAAGACUGCGGGUUCGAGUCCCGUACGGAACG", "note": "[C5U U7G A14C C29G]", "yeast fitness": "≤ 0.5"}, {"variant": "GUUCUGGUGGCGUAAUGGUAACGCGUCUCCCUCCUAAGGAGAAGGCUGCGGGUUCGAGUCCCGUACGGACCG", "note": "[C5U U7G A45G A70C]", "yeast fitness": "≤ 0.5"}, {"variant": "GUUCUGGUGGCGUAAUGGUAACGCGUCUCCCUCCUAAGGAGAAGACUGCGGGUUCGUGUCCCGUACGGAACG", "note": "[C5U U7G A57U]", "yeast fitness": "≤ 0.5"}, {"variant": "GUUCUGGUGGCGUAAUGGUAACGCGUCUCACUCCUAAGGAGAAGACUGCGGGUUCGAGUCCCGUACGGAACG", "note": "[C5U U7G C30A]", "yeast fitness": 0.93}, {"variant": "GUUCUGGUGGCGUAAUGGUAACGCGUCUCCCUCGUAAGGAGAAAACUGCGGGUUCGAGGCCCGUACGUAACG", "note": "[C5U U7G C34G G44A U59G G68U]", "yeast fitness": "≤ 0.5"}, {"variant": "GUUCUGGUGGCGUAAUGGUAACGCGUCUCCCUCCUAAGGAGAAGACUGCGGGUUCGAGUCCAGUACGGAACG", "note": "[C5U U7G C62A]", "yeast fitness": "≤ 0.5"}, {"variant": "GUUCUGGUGGCGUAAUGGUAACGCCUCUCCCUCCUAAGAAGAAGACUGCGGGUUCGAGUCCCGUAUGGAACG", "note": "[C5U U7G G25C G39A C66U]", "yeast fitness": "≤ 0.5"}, {"variant": "GUUCUGUAGGCGUAAUGGUAACGCGUCUCCCUCCUAAGGAGAAGACUGCGGGUUCGUGUCCCGUACGGAACG", "note": "[C5U U8A A57U]", "yeast fitness": "≤ 0.5"}, {"variant": "GUUCUGUAGGCGUAAUGGUAACGCGUCUCCCUCCUAAGGAGAAGACUGCGGGUUCGAGUCCCGUACGGCACG", "note": "[C5U U8A A69C]", "yeast fitness": "≤ 0.5"}, {"variant": "GUUCUGUAGGCGUAAUGGUAACGCGUCUCCCUCCUAAGGAGAAGACUGCGGGUUCGAGUCCCGUACGGACCG", "note": "[C5U U8A A70C]", "yeast fitness": 0.583}, {"variant": "GUUCUGUAGGUGUAAUGGUAACGCGUCUCCCUCCGAAGGAGAUGAGUGCGGGCUCGAGUCCCGUACGGCACG", "note": "[C5U U8A C11U U35G A43U C46G U53C A69C]", "yeast fitness": "≤ 0.5"}, {"variant": "GUUCUGUAGGCGUAAUGGUAACGCGUCUCCCUCCUAAGGAGAAGAAUGCGGGUUCGAGUCCCGUACGGAACG", "note": "[C5U U8A C46A]", "yeast fitness": "≤ 0.5"}, {"variant": "GUUCUGUAGGCGUAAUGCUAACGCGUCUCCCUCCUAAGGAGAAGACUGCGGGUUCGAGUCCCGUACGGAACG", "note": "[C5U U8A G18C]", "yeast fitness": 0.577}, {"variant": "GUUCUGUAGGCGUAAUGCUGACGCGUCUCCCUCCUAAGGAGAAGACUGCGGGUUCGAGUCCCGUACGGAACG", "note": "[C5U U8A G18C A20G]", "yeast fitness": 0.537}, {"variant": "GUUCUGUAGGCGUAAUGGUAACGCGUCUCCCUCCUAAGGAGAAGACUGCGGGUUCGAGGCCCGUACGGAACG", "note": "[C5U U8A U59G]", "yeast fitness": "≤ 0.5"}, {"variant": "GUUCUGUCGGCGUAAUGGUAACGCGUCUCCCUCCUAAGGAGAAGACUGCGGGUUCGAGUCCCGUACGGAACG", "note": "[C5U U8C]", "yeast fitness": 1.07}, {"variant": "GUUCUGUCGGCGUCAUGGUAACGCGUCUCCCUCCUAAGGAGAAGACUGCGGGUUCGAGUCCCGUACGGAACG", "note": "[C5U U8C A14C]", "yeast fitness": "≤ 0.5"}, {"variant": "GUUCUGUCGGCGUAAUGGUGACGCGUCUCACUCCUAAGGAGAAGACUGCGGGUUCGAGUCUCGUACGGAACG", "note": "[C5U U8C A20G C30A C61U]", "yeast fitness": 0.544}, {"variant": "GUUCUGUCGGCGUAAUGGUAACGCGUCUCCCUCCUGAGGGGAAGACUGCGGGUUCGAGUACCGUACGGAACG", "note": "[C5U U8C A36G A40G C60A]", "yeast fitness": "≤ 0.5"}, {"variant": "GUUCUGUCGGCGUAAUGGUAACGCGUCUCCCUCCUGAGGAGAAGACUGCGGGUUCGAGUACCGUACGGAACG", "note": "[C5U U8C A36G C60A]", "yeast fitness": "≤ 0.5"}, {"variant": "GUUCUGUCGGCGUAAUGGUAACGCGUCUCCCUCCUAAGGAGAUGACUGCGGGUUCGAGUCCCGUACGGAACG", "note": "[C5U U8C A43U]", "yeast fitness": 0.703}, {"variant": "GUUCUGUCGGCGUAAUGGUAACGCGUCUCCCUCCUAAGGAGAUGACUGCGGGUUCGAGUCCCGUAUGGAACG", "note": "[C5U U8C A43U C66U]", "yeast fitness": "≤ 0.5"}, {"variant": "GUUCUGUCGGGGUAUUGGUAACGCGUCUCCCUCCUUAAGAGAAGACUGCGGGUUCGAGUCUCGUACGGAUCG", "note": "[C5U U8C C11G A15U A36U G38A C61U A70U]", "yeast fitness": 0.564}]}]}
